# Measured values from ChEMBL document CHEMBL1145495, “Polyamine effects on antibiotic susceptibility in bacteria” (2007).
# Active and inactive are the calls of the source. The calls are words filed in the database; no cut-off is given here.
# Columns and labels:
# Escherichia coli [1] = experiment: Antibacterial activity against Escherichia coli K10 at upto 16 mM after 14 to 16 hrs by broth dilution method; assay type: functional, organism-based
# Escherichia coli [2] = experiment: Antibacterial activity against Escherichia coli K12 at upto 16 mM after 14 to 16 hrs by broth dilution method; assay type: functional, organism-based
# Escherichia coli [3] = experiment: Antibacterial activity against Escherichia coli C921-61 at upto 16 mM after 14 to 16 hrs by broth dilution method; assay type: functional, organism-based
# Salmonella typhimurium [4] = experiment: Antibacterial activity against Salmonella enterica serovar Typhimurium LT2 at upto 16 mM after 14 to 16 hrs by broth dilution method; assay type: functional, organism-based; conditions: Salmonella enterica subsp. enterica serovar Typhimurium
# Staphylococcus aureus [5] = experiment: Antibacterial activity against Staphylococcus aureus N315 at upto 16 mM after 14 to 16 hrs by broth dilution method; assay type: functional, organism-based
# Staphylococcus aureus [6] = experiment: Antibacterial activity against Staphylococcus aureus Mu50 at upto 16 mM after 14 to 16 hrs by broth dilution method; assay type: functional, organism-based
# Staphylococcus aureus [7] = experiment: Antibacterial activity against Staphylococcus aureus ATCC 3556 at upto 16 mM after 14 to 16 hrs by broth dilution method; assay type: functional, organism-based
# Staphylococcus aureus [8] = experiment: Antibacterial activity against Staphylococcus aureus N315 after 14 to 16 hrs by broth dilution method; assay type: functional
# Summary of the method: (§1)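 CLSI broth dilution in cation-adjusted Mueller-Hinton broth with serial twofold dilutions, with or without spermine or spermidine added. Overnight cultures were diluted in saline to OD600 0.1–0.12, and about 10^5 CFU were inoculated. Incubation was 14–16 h at 37°C. MIC was confirmed in three independent experiments. E. coli acrA mutants were tested with 1 mM spermine; P. aeruginosa isolates with 1 mM spermine or 20 mM spermidine.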
# Staphylococcus aureus [9] = experiment: Antibacterial activity against Staphylococcus aureus Mu50 after 14 to 16 hrs by broth dilution method; assay type: functional
# Staphylococcus aureus [10] = experiment: Antibacterial activity against Staphylococcus aureus ATCC 3556 after 14 to 16 hrs by broth dilution method; assay type: functional
# Escherichia coli [11] = experiment: Antibacterial activity against Escherichia coli K10 after 14 to 16 hrs by broth dilution method; assay type: functional
# Escherichia coli [12] = experiment: Antibacterial activity against Escherichia coli K12 after 14 to 16 hrs by broth dilution method; assay type: functional
# Escherichia coli [13] = experiment: Antibacterial activity against Escherichia coli C921-61 after 14 to 16 hrs by broth dilution method; assay type: functional
# Salmonella typhimurium [14] = experiment: Antibacterial activity against Salmonella enterica serovar Typhimurium LT2 after 14 to 16 hrs by broth dilution method; assay type: functional, Salmonella enterica subsp. enterica serovar Typhimurium
# Pseudomonas aeruginosa [15] = experiment: Antibacterial activity against Pseudomonas aeruginosa PAO1 after 14 to 16 hrs by broth dilution method; assay type: functional
# Pseudomonas aeruginosa [16] = experiment: Antibacterial activity against Pseudomonas aeruginosa F4980 after 14 to 16 hrs by broth dilution method; assay type: functional; summary of the method: as §1
# Pseudomonas aeruginosa [17] = experiment: Antibacterial activity against Pseudomonas aeruginosa F66336 after 14 to 16 hrs by broth dilution method; assay type: functional
# Pseudomonas aeruginosa [18] = experiment: Antibacterial activity against Pseudomonas aeruginosa M38100A after 14 to 16 hrs by broth dilution method; assay type: functional
# Pseudomonas aeruginosa [19] = experiment: Antibacterial activity against Pseudomonas aeruginosa T2095 after 14 to 16 hrs by broth dilution method; assay type: functional
# Pseudomonas aeruginosa [20] = experiment: Antibacterial activity against Pseudomonas aeruginosa T15464 after 14 to 16 hrs by broth dilution method; assay type: functional; summary of the method: as §1
# Escherichia coli [21] = experiment: Antibacterial activity against Escherichia coli W4573 assessed as inhibition of AcrAB efflux pump after 14 to 16 hrs by broth dilution method; assay type: functional
# Escherichia coli [22] = experiment: Antibacterial activity against Escherichia coli N43 acrA mutant assessed as inhibition of AcrAB efflux pump after 14 to 16 hrs by broth dilution method; assay type: functional; summary of the method: as §1
# Escherichia coli [23] = experiment: Antibacterial activity against Escherichia coli N818 delta acrA mutant assessed as inhibition of AcrAB efflux pump after 14 to 16 hrs by broth dilution method; assay type: functional; summary of the method: as §1
# Pseudomonas aeruginosa [24] = experiment: Antibacterial activity against Pseudomonas aeruginosa H4563 after 14 to 16 hrs by broth dilution method; assay type: functional
# Pseudomonas aeruginosa [25] = experiment: Antibacterial activity against Pseudomonas aeruginosa M22152 after 14 to 16 hrs by broth dilution method; assay type: functional; summary of the method: as §1
# Pseudomonas aeruginosa [26] = experiment: Antibacterial activity against Pseudomonas aeruginosa M38100B after 14 to 16 hrs by broth dilution method; assay type: functional
# Pseudomonas aeruginosa [27] = experiment: Antibacterial activity against Pseudomonas aeruginosa T6268 after 14 to 16 hrs by broth dilution method; assay type: functional
Structure (SMILES),MIC (Staphylococcus aureus [8]),MIC (Staphylococcus aureus [9]),MIC (Staphylococcus aureus [10]),MIC (Escherichia coli [11]),MIC (Escherichia coli [12]),MIC (Escherichia coli [13]),MIC (Salmonella typhimurium [14]),also measured
NCCCCNCCCN,,,,,,,,Activity (Escherichia coli [1]): inactive; Activity (Escherichia coli [2]): inactive; Activity (Escherichia coli [3]): inactive; Activity (Salmonella typhimurium [4]): inactive; Activity (Staphylococcus aureus [5]): inactive; Activity (Staphylococcus aureus [6]): inactive; Activity (Staphylococcus aureus [7]): inactive
CC1(C)S[C@@H]2[C@H](NC(=O)[C@H](N)c3ccc(O)cc3)C(=O)N2[C@H]1C(=O)O [AMOXICILLIN],16 µg/mL,16 µg/mL,1 µg/mL,,,,,
CC1(C)S[C@@H]2[C@H](NC(=O)[C@H](N)c3ccccc3)C(=O)N2[C@H]1C(=O)O [AMPICILLIN],128 µg/mL,64 µg/mL,2 µg/mL,8 µg/mL,4 µg/mL,4 µg/mL,4 µg/mL,
CC1(C)S[C@@H]2[C@H](NC(=O)[C@H](NC(=O)N3CCNC3=O)c3ccccc3)C(=O)N2[C@H]1C(=O)O [AZLOCILLIN],16 µg/mL,16 µg/mL,0.5 µg/mL,16 µg/mL,16 µg/mL,8 µg/mL,16 µg/mL,
CCN1CCN(C(=O)N[C@@H](C(=O)N[C@@H]2C(=O)N3C(C(=O)O)=C(CSc4nnnn4C)CS[C@H]23)c2ccc(O)cc2)C(=O)C1=O [CEFOPERAZONE],4 µg/mL,> 1020 µg/mL,1 µg/mL,,,,,
CO/N=C(\C(=O)N[C@@H]1C(=O)N2C(C(=O)O)=C(COC(C)=O)CS[C@H]12)c1csc(N)n1 [CEFOTAXIME],2 µg/mL,> 1020 µg/mL,0.5 µg/mL,,,,,
CC(C)(O/N=C(\C(=O)N[C@@H]1C(=O)N2C(C(=O)[O-])=C(C[n+]3ccccc3)CS[C@H]12)c1csc(N)n1)C(=O)O [CEFTAZIDIME],32 µg/mL,512 µg/mL,8 µg/mL,,,,,
CO/N=C(\C(=O)N[C@@H]1C(=O)N2C(C(=O)O)=C(CSc3nc(=O)c(O)nn3C)CS[C@H]12)c1csc(N)n1 [CEFTRIAXONE],4 µg/mL,> 1020 µg/mL,2 µg/mL,,,,,
O=C(Cc1cccs1)N[C@@H]1C(=O)N2C(C(=O)[O-])=C(C[n+]3ccccc3)CS[C@H]12 [CEPHALORIDINE],1 µg/mL,16 µg/mL,< 0.06 µg/mL,8 µg/mL,4 µg/mL,4 µg/mL,0.015 µg/mL,
CC(=O)OCC1=C(C(=O)O)N2C(=O)[C@@H](NC(=O)Cc3cccs3)[C@H]2SC1 [CEPHALOTHIN],1 µg/mL,64 µg/mL,0.5 µg/mL,,,,,
O=C(N[C@H](CO)[C@H](O)c1ccc([N+](=O)[O-])cc1)C(Cl)Cl [CHLORAMPHENICOL],8 µg/mL,8 µg/mL,8 µg/mL,,32 µg/mL,4 µg/mL,2 µg/mL,MIC (Pseudomonas aeruginosa [15]): 128 µg/mL; MIC (Pseudomonas aeruginosa [16]): 32 µg/mL; MIC (Pseudomonas aeruginosa [17]): 8 µg/mL; MIC (Pseudomonas aeruginosa [18]): 4 µg/mL; MIC (Pseudomonas aeruginosa [19]): 32 µg/mL; MIC (Pseudomonas aeruginosa [20]): 32 µg/mL; MIC (Escherichia coli [21]): 8 µg/mL; MIC (Escherichia coli [22]): 2 µg/mL; MIC (Escherichia coli [23]): 2 µg/mL
O=C(O)c1cn(C2CC2)c2cc(N3CCNCC3)c(F)cc2c1=O [CIPROFLOXACIN],1 µg/mL,64 µg/mL,0.25 µg/mL,≤ 0.03 µg/mL,≤ 0.03 µg/mL,≤ 0.03 µg/mL,≤ 0.03 µg/mL,MIC (Pseudomonas aeruginosa [16]): 4 µg/mL; MIC (Pseudomonas aeruginosa [24]): 128 µg/mL; MIC (Pseudomonas aeruginosa [25]): 4 µg/mL; MIC (Pseudomonas aeruginosa [26]): 32 µg/mL; MIC (Pseudomonas aeruginosa [27]): 4 µg/mL
